Test system: MS2 coat protein
Assay: apparent Kd, MS2 coat protein; higher = weaker binding; RNA-MaP array; FMN 200 µM where present
Summary of the method: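 The apparent Kd is the median of filtered binding-curve fits, one per cluster, to green signal normalised to red-channel RNA signal and control-cluster median Fmax. The clusters were on Illumina sequencing chips, and stalled E. coli RNA polymerase had transcribed the designs on them. Titration used SNAP-549-labelled MS2 coat protein from 0.7 or 1.5 nM, doubling to 3 µM, without and then with constant ligand, in 100 mM Tris-HCl pH 7.5, 80 mM KCl, 4 mM MgCl2, BSA, DTT, yeast tRNA and Tween-20.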

[1] = designed as: OFF switch for flavin mononucleotide, no ligand
[2] = ligand present: flavin mononucleotide, designed as: OFF switch for flavin mononucleotide
[3] = designed as: ON switch for flavin mononucleotide, no ligand
[4] = ligand present: flavin mononucleotide, designed as: ON switch for flavin mononucleotide

| Sequence | apparent Kd [1] [nM] | apparent Kd [2] [nM] | apparent Kd [3] [nM] | apparent Kd [4] [nM] |
| --- | --- | --- | --- | --- |
| AUCAGCUCGUCAGGAUAUACGUCACUGCGUCAGCAGUGUGGUAAGGUCACAUGAGGAUCACCCAUGUAGAAGGGACGAGCUGAU | 9.4 | 117 |  |  |
| CCGCAAAAUGAGGAUAUCGUAUCGGAUACGAUACGAGAAGGCGUAACAUGAGGAUCACCCAUGUGUCCUAGCGG | 14.3 | 17.2 |  |  |
| GGAUAGGACAGAGGAUAUACGUGCUAGAGAUACUAGCAAAAUUUCCUCACAUGAGGAUCACCCAUGUAGAAGGCUGGCCUAUCG | 14.1 | 379 |  |  |
| GUUAAGGUAGGAUAUACGAUAAUAUAGGGUAGAAUUAUAACACAUGAGGAUCACCCAUGUAGAAGGACCAAUUG | 31.2 | 39.5 |  |  |
| GUAUAUCACUUAGGAUAUCUAUAAUUUAUUGAAACAUGAGGAUCACCCAUGUUCAUAAAUUUAUAGGAGAAGGGAGUGAUAUAC |  |  | 4.22 | 4.37 |
| AUUAUGUUAGGAUAUGCUUAUGGUGGAUAGUCCAGUGUGGUGCAGAAGGGACAUGAGGAUCACCCAUGUGCUGA | 53.8 | 60.6 |  |  |
| UUUUAGUAAGGAUAUGCGUAGAUCUCGGAAACGAGAUCUACGCAGAAGGUACAUGAGGAUCACCCAUGUAGAUU | 17.4 | 22.3 |  |  |
| CUAGCUAUCGGAGGAUAUCCUCAGCGGAAACGCACAUGAGGAUCACCCAUGUAAAUAAAUAAUUUGGAGAAGGCCGAUAGCUAG |  |  | 294 | 19.2 |
| GACUUGUCAGGAUAUCUUACAUUUGCAUCGUAGUUACCAUUGGAGAAGGGACAUGAGGAUCACCCAUGUUUGGC | 25.6 | 23.9 |  |  |
| UAAAUCUUGUAAGGAUAUACACGAGAUUCAAGUGUAGAAGGUACUUACAUGAGGAUCACCCAUGUAUACAUGGAUAAUAGAUAU |  |  | 211 | 64.5 |
| AAACAUGUCCGAGGAUAUCUAGAAACAUUUUUAAGAGAAGGCGGACAUGAGGAUCACCCAUGUCUCUCCUCAUCAAAUCCAAGU | 15.6 | 68 |  |  |
| GUCGGAAACGACAAAAGUAGCAUAGGAGAAGGUCCAUUAAACAUGAGGAUCACCCAUGUAAUUGGGAAGGAUAUCCUAUGCUAC |  |  | 9.27 | 5.84 |
| AUUAUUAAAGUGAGGAUAUCUAGAGCUUCGGCUCUAGAGAAGGCACAUGAGGAUCACCCAUGUCUCAAUUAUUA | 18.5 | 59.4 |  |  |
| AAUUGAAACGUAGGAUAUCGCAAAGAUCUAGAACGAGAAGGACGUACAUGAGGAUCACCCAUGUUAAAUGGUGAAGAUUAGAUG | 768 | 916 |  |  |
| AGCCUACAUGAGGAUCACCCAUGUCAGGAUAUCUCGCAACGUGUCAAGUUCACGUCGCAGAGAAGGGACUCGGG | 55.7 | 54 |  |  |
| CUCAAACAUGAGGAUCACCCAUGUGUUGUCAUGGGAGGAUAUCCCAGUUCGUUGUAGUCGGGAGAAGGCCUAUGUC |  |  | 67.4 | 28.6 |
| CUCAAACAUGAGGAUCACCCAUGUGUUGUCAUGGGAGGAUAUCUAAGUUCAUUGUAUUCAGGAGAAGGCCUAUGUC |  |  | 310 | 34.4 |
| AGUCAGACAGGAUAUACGUGGAUGGAACACUUAUUUCCACUACAUGAGGAUCACCCAUGUAGAAGGGUCUGACA | 18.8 | 19.7 |  |  |
| CGCCGACAUGAGGAUCACCCAUGUCACAACUGGUCAGGAUAUGGUAUGAAAUGGCUAUUGCCAGAAGGGACCUCAG |  |  | 40.9 | 20.4 |

| Sequence | apparent Kd [1] [nM] | apparent Kd [2] [nM] | apparent Kd [3] [nM] | apparent Kd [4] [nM] |
| --- | --- | --- | --- | --- |
| GACAUGGUCCAGAAGGGCUAUUUAUUUAAUUAUUAUUUAGAACAGCAUAGCAGGAUAUGGUUAACAUGAGGAUCACCCAUGUUC |  |  | 26.2 | 20.8 |
| ACUUAUUGAGGAUAUACAGAAAAUUACAUGAGGAUCACCCAUGUUCUUCAAUGUAUAUAUGUAGAAGGCAGAAUAG | 14.4 | 27.6 |  |  |
| AGCUGUGGCCGAGGAUAUCUAUCCAAUAUAACCGAAAUAUAAUCGGACAUGAGGAUCACCCAUGUAGAGAAGGCGGUCUCAGCA | 19.8 | 25.5 |  |  |
| CCGAAACCUCAGAAGGACCACAUGAGGAUCACCCAUGUCAAGCAAAACGGUAGGAUAUGAGGGAAAAGUCGAUAUACCCGACAG |  |  | 7.84 | 3.93 |
| CGCAAGUCAGGAUAUUCGACUGGUAAAUCUGUGGAUCAGUAGGAGAAGGGACAUGAGGAUCACCCAUGUUUGUA | 29.5 | 35.9 |  |  |
| GAGUUACAUGAGGAUCACCCAUGUGGUUGUGGAUAAGGAUAUAUGGUAGGAGGAGGAAUGAUAGAAGGUAUUAGGG |  |  | 69 | 45.5 |
| GGGCCCGGAGGAUAUACAUGAGGAUCACCCAUGUAGGGCCCGGGUAUUUUUGGGCCCUGUAGAAGGUUGGGCCC | 11.5 | 12.2 |  |  |
| AAUCAGCGAGGAUAUACAGAUUCUGGGUGCGGCUCGGCGAGACAUGAGGAUCACCCAUGUAGAAGGUGCUAGCC | 37.9 | 43.8 |  |  |
| UGAAUGUGAGGAUAUGGUGAGUAGUGCCAGAGCGCUGCUCACCAGAAGGCACAUGAGGAUCACCCAUGUACUUG | 64.3 | 179 |  |  |
| AUCAUGUGAGGAUAUGUGAUCAACCUUCUAUAUAGAUGAUGACAGAAGGCACAUGAGGAUCACCCAUGUAGAUC | 90.7 | 21.8 |  |  |
| AUUUUAAUGUCAGGAUAUGUUAGUUUAUACAUAGUAGAAGGGAUAAUUAUACUCAUGUACAUGAGGAUCACCCAUGUUAAAUAA |  |  | 163 | 98.1 |
| GCAGGAUAAGUCAGGAUAUACCUAUGGAUACAUAGGUAGAAGGGACAUGAGGAUCACCCAUGUGCCUCGCCUGC | 14.5 | 37.4 |  |  |
| UGGCGCAACAGAGGAUAUGCAUAGGCUGCCUUACAUGAGGAUCACCCAUGUGCAGAAGGCUGUUGCCAUUACAAGCGCACUAAU | 118 | 402 |  |  |
| CAGCUCUGAGGAUAUCCAUCCUCCUACAUGAGGAUCACCCAUGUUUCCCUCUGGGUUUUCGGAGAAGGCAGUUAUU | 238 | 459 |  |  |
| CCACAUGAGGAUCACCCAUGUGACUUCUGUGGCCCGGUGUUGCAGGAUAUCGCAAGGUUAGUUGACGAGAAGGGCGACGGUGGU | 31.1 | 102 |  |  |
| GACAGCUCGUGAGGAUAUACAACACUGCUUCGGCAGUGUAUUAAGAUCACAUGAGGAUCACCCAUGUAGAAGGCACGAGCUGAU | 13.5 | 319 |  |  |
| GGAAAACAUGAGGAUCACCCAUGUGAGGAUAUCGAUGUCCAACCACCCGUGCGGGACUCGAGAAGGCACUUGGA | 53.4 | 146 |  |  |
| AAUUAUAUGUAGAAGGUACUAACAUAAGUGUUGUAAGGAUAUACCAAUUUAUUAGUUUUAAAGUUACAUGAGGAUCACCCAUGU |  |  | 12.4 | 7.98 |
| GUCAGCUCGUGAGGAUAUACAUGUGCUGGAUACAGCACUAAUUAAUUCACAUGAGGAUCACCCAUGUAGAAGGCACGAGCUGAU | 16.1 | 18.8 |  |  |

| Sequence | apparent Kd [1] [nM] | apparent Kd [2] [nM] | apparent Kd [3] [nM] | apparent Kd [4] [nM] |
| --- | --- | --- | --- | --- |
| AAGGAGUGAGGAUAUACAUGAGGAUCACCCAUGUUGAUGGAAACGUCAGAGAAAGAAGGUAGAAGGCACAAGAA | 56.7 | 58.5 |  |  |
| UUGGGUUUGCGAGGAUAUCGUAUGUGAUUUGAACGAGAAGGCGCUAUUUAAAUUAUUUUAACAUAACAUGAGGAUCACCCAUGU |  |  | 17.4 | 16 |
| AAGUUUGUACAAGGAUAUCAAUUGUUUCUAAAUUCAACAUGAGGAUCACCCAUGUAACAAUGGAGUGAGAAGGUGUGUGGGCAA |  |  | 419 | 423 |
| AAGUGUAUAGGAUAUGCGUGGAAAAGGUGUAUUCACUAGCGACAUGAGGAUCACCCAUGUAGAAGGGUAUGUAA | 124 | 64 |  |  |
| UGAUAGCACAGAGGAUAUGCGUAGUGUUAUCACUACAUGAGGAUCACCCAUGUAGAAGGCUGUGCUAUCUAAGUCGGAAACGAC | 6.33 | 7.44 |  |  |
| AAUUCGUCAGGAUAUGCAUGUAAUUGUUACAUUUCUCCGUUGCAGAAGGGACAUGAGGAUCACCCAUGUAAGUC | 29.7 | 28.7 |  |  |
| UUGGUUAUACAAGGAUAUCAAUUAUAUACACAUCCUACAUGAGGAUCACCCAUGUUUUAUUUUUUUGAGAAGGUGUAUUGUCGG |  |  | 22.4 | 29 |
| ACAUGAGGAUCACCCAUGUGGACAUAGGAUAUUGGUGAUCAGGCGUGUUAUACAGGAUAGGUCUGCGAGAAGGGUGUACGUUGC |  |  | 588 | 295 |
| CAACCGUUGCAGAAGGUUAAAUAAUUUCUCAUCUUGUUUACAUGAGGAUCACCCAUGUAUUUGUUGAAGGAUAUGCAAGGGUUG | 6.96 | 6.6 |  |  |
| GUAGAGUCAGGAUAUACAAGAUCGAAAGAUCGAAGAUUUAUACAUGAGGAUCACCCAUGUAGAAGGGACUCUAC | 14.4 | 16.9 |  |  |
| UCAUCAAAUUGAACAUGAGGAUCACCCAUGUAGGAUUAGCCACAGGAUAUCCGUGCUAGAAUGUGGGAGAAGGGUGGUCACUCC |  |  | 334 | 64.5 |
| GGUUGGCGAGGAUAUACAUGAGGAUCACCCAUGUGGUCCUGUGGCUGGUCUUGACUUUGUAGAAGGCGCGGGUC | 49.7 | 55.3 |  |  |
| GCAGCGUAUGUAGGAUAUCGGUCAGUUUCUGAUCGAGAAGGACAUGAGGAUCACCCAUGUAAAUUUCCGACUUUGUCGGGCUGC | 7.04 | 8.73 |  |  |
| UCCUCACAUGAGGAUCACCCAUGUCAGGAUAUCUGCGAGCAUUGGCCAAGGCCGCUCAGGAGAAGGGACGUCAA | 17.1 | 27.4 |  |  |
| ACAUGAGGAUCACCCAUGUUACGAACAUGAGGAUCACCCAUGUAGGAUAUGCUACUCAAAGAGUAGCAGAAGGACAUGUGCCUU | 1090 | 559 |  |  |
| GGUGGUCUUGUGAGGAUAUGGUUGGAUGCAUAUGAUCAGAAGGCACAUGAGGAUCACCCAUGUGGAAUACCACU | 37.3 | 234 |  |  |
| CGGUGACGUGUAGGAUAUGGAGGUGGGUUUUGGCCAGAAGGACAUGAGGAUCACCCAUGUGGUAGAGGGUUGGCGGCUGCCCGU | 19.7 | 18.9 |  |  |
| AAUAAACUCACAGGAUAUAGCAGAUGUCGCGUGAACUUACAGGCGACGAGGCUAGAAGGGUGACCACAUGAGGAUCACCCAUGU |  |  | 738 | 103 |
